Results reported in ChEMBL document CHEMBL3853327 (J Med Chem, 2016).

Tests used:
[1] = system: Human immunodeficiency virus 1; assay: Antiviral activity against HIV1 3B harboring reverse transcriptase K103N mutant infected in human MT4 cells assessed as protection against virus induced cytotoxicity after 5 days by MTT assay; format: functional, cell-based; details: Human immunodeficiency virus 1, 3B, MT4, 120 h
Summary of the method: (§1)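 MTT cytopathicity assay in MT-4 cells (6 × 10^5 cells/mL). Compounds serially diluted 5-fold in triplicate wells, run in parallel on infected and mock-infected cells. Virus added at 100−300 CCID50 per well. Viability read spectrophotometrically at 540 and 690 nm after 5 days, using the median OD of three wells. EC50 is the concentration giving 50% protection from viral cytopathogenicity.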

[2] = system: Human immunodeficiency virus 1; assay: Fold resistance, ratio of IC50 for recombinant HIV1 reverse transcriptase K103N/Y181C double mutant to IC50 for wild type HIV1 reverse transcriptase
Summary of the method: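 Ratio of mutant to WT IC50. Recombinant WT and K103N/Y181C RT were assayed with a kit: template plus DIG-dUTP, biotin-dUTP and dTTP, with or without inhibitor, 1 h at 37 °C. Product was captured on streptavidin, detected with anti-DIG-POD and ABTS, and read at 405 nm. IC50 is the concentration inhibiting biotin-dUTP incorporation by 50%.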

[3] = system: Human immunodeficiency virus 1; assay: Antiviral activity against HIV1 3B harboring reverse transcriptase Y181C mutant infected in human MT4 cells assessed as protection against virus induced cytotoxicity after 5 days by MTT assay; format: functional, cell-based; details: Human immunodeficiency virus 1, 3B, MT4, 120 h
Summary of the method: (§2)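 MTT cytopathicity assay in MT-4 cells (6 × 10^5 cells/mL). Compounds serially diluted 5-fold in triplicate wells, run in parallel on infected and mock-infected cells. Virus added at 100−300 CCID50 per well. Viability read spectrophotometrically at 540 and 690 nm after 5 days, using the median OD of three wells.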

[4] = Antiviral activity against HIV2 ROD harboring reverse transcriptase infected in human MT4 cells assessed as protection against virus induced cytotoxicity after 5 days by MTT assay; format: functional, cell-based, Human immunodeficiency virus type 2 (ISOLATE ROD); details: Human immunodeficiency virus 2, MT4, 120 h; summary of the method: as §1
[5] = Inhibition of recombinant wild type HIV1 reverse transcriptase using DIG-dUTP/biotin-dUTP/dTTP assessed as suppression of biotin-dUTP incorporation after 1 hr by ELISA; design: species or system Human immunodeficiency virus 1
Summary of the method: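 Recombinant WT HIV-1 RT in a Roche colorimetric kit: template plus DIG-dUTP, biotin-dUTP and dTTP, ±inhibitor, 1 h at 37 °C. Product captured on streptavidin plate 1 h at 37 °C, anti-DIG-POD 1 h at 37 °C, ABTS developed at 25 °C, read at OD405. IC50 is the concentration inhibiting biotin-dUTP incorporation by 50%.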

[6] = Selectivity index, ratio of CC50 for human mock-infected MT4 cells to EC50 for HIV1 3B harboring reverse transcriptase K103N mutant infected in human MT4 cells; format: toxicity, cell-based; details: MT4 cells (mock-infected for CC50, HIV-1 infected for EC50)
Summary of the method: (§3)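 Selectivity index is CC50/EC50. CC50 is the concentration that reduces OD540 of mock-infected MT-4 cells by 50% in the 5-day MTT assay. EC50 is the 50% protection from virus-induced cytopathicity, measured in parallel on infected wells.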

[7] = Selectivity index, ratio of CC50 for human mock-infected MT4 cells to EC50 for HIV1 3B harboring reverse transcriptase Y181C mutant infected in human MT4 cells; format: toxicity, cell-based; details: MT4 cells (mock-infected for CC50, HIV-1 infected for EC50); summary of the method: as §3
[8] = system: Human immunodeficiency virus 1; assay: Antiviral activity against HIV1 3B harboring reverse transcriptase F227L/V106A double mutant infected in human MT4 cells assessed as protection against virus induced cytotoxicity after 5 days by MTT assay; format: functional, cell-based; details: Human immunodeficiency virus 1, 3B, MT4, 120 h; summary of the method: as §1
[9] = Selectivity index, ratio of CC50 for human mock-infected MT4 cells to EC50 for HIV1 RES056 harboring reverse transcriptase K103N/Y181C double mutant infected in human MT4 cells; format: toxicity, cell-based; details: MT4 cells (mock-infected for CC50, HIV-1 infected for EC50); summary of the method: as §3
[10] = Selectivity index, ratio of CC50 for human mock-infected MT4 cells to EC50 for HIV1 3B harboring reverse transcriptase F227L/V106A double mutant infected in human MT4 cells; format: toxicity, cell-based; details: MT4 cells (mock-infected for CC50, HIV-1 infected for EC50); summary of the method: as §3
[11] = Selectivity index, ratio of CC50 for human mock-infected MT4 cells to EC50 for HIV1 3B harboring reverse transcriptase L100I mutant infected in human MT4 cells; format: toxicity, cell-based; details: MT4 cells (mock-infected for CC50, HIV-1 infected for EC50); summary of the method: as §3
[12] = system: Human immunodeficiency virus 1; assay: Antiviral activity against wild type HIV1 3B harboring reverse transcriptase infected in human MT4 cells assessed as protection against virus induced cytotoxicity after 5 days by MTT assay; format: functional, cell-based; details: Human immunodeficiency virus 1, 3B, MT4, 120 h; summary of the method: as §2
[13] = Selectivity index, ratio of CC50 for human mock-infected MT4 cells to EC50 for HIV1 3B harboring reverse transcriptase Y188L mutant infected in human MT4 cells; format: toxicity, cell-based; details: MT4 cells (mock-infected for CC50, HIV-1 infected for EC50); summary of the method: as §3
[14] = Selectivity index, ratio of CC50 for human mock-infected MT4 cells to EC50 for HIV1 3B harboring reverse transcriptase E138K mutant infected in human MT4 cells; format: toxicity, cell-based; details: MT4 cells (mock-infected for CC50, HIV-1 infected for EC50); summary of the method: as §3
[15] = system: Human immunodeficiency virus 1; assay: Antiviral activity against HIV1 3B harboring reverse transcriptase L100I mutant infected in human MT4 cells assessed as protection against virus induced cytotoxicity after 5 days by MTT assay; format: functional, cell-based; details: Human immunodeficiency virus 1, 3B, MT4, 120 h; summary of the method: as §1
[16] = Cytotoxicity against human mock-infected MT4 cells assessed as reduction in cell viability after 5 days by MTT assay; format: toxicity, cell-based
Summary of the method: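 Mock-infected MT-4 cells (6 × 10^5 cells/mL at seeding) with serial 5-fold compound dilutions in triplicate wells. Viability read by MTT after 5 days, absorbance at 540 and 690 nm, median OD of three wells. CC50 is the concentration reducing OD540 of mock-infected cells by 50%.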

[17] = target: Human immunodeficiency virus type 1 reverse transcriptase (Human immunodeficiency virus 1, UniProt Q72547, K103N/Y181C); assay: Inhibition of recombinant HIV1 reverse transcriptase K103N/Y181C double mutant using DIG-dUTP/biotin-dUTP/dTTP assessed as suppression of biotin-dUTP incorporation after 1 hr by ELISA
[18] = Selectivity index, ratio of CC50 for human mock-infected MT4 cells to EC50 for wild type HIV1 3B harboring reverse transcriptase infected in human MT4 cells; format: toxicity, cell-based; details: MT4 cells (mock-infected for CC50, HIV-1 infected for EC50); summary of the method: as §3
[19] = system: Human immunodeficiency virus 1; assay: Antiviral activity against HIV1 3B harboring reverse transcriptase E138K mutant infected in human MT4 cells assessed as protection against virus induced cytotoxicity after 5 days by MTT assay; format: functional, cell-based; details: Human immunodeficiency virus 1, 3B, MT4, 120 h; summary of the method: as §1
[20] = system: Human immunodeficiency virus 1; assay: Antiviral activity against HIV1 3B harboring reverse transcriptase Y188L mutant infected in human MT4 cells assessed as protection against virus induced cytotoxicity after 5 days by MTT assay; format: functional, cell-based; details: Human immunodeficiency virus 1, 3B, MT4, 120 h; summary of the method: as §1

| SMILES | EC50 [1] [nM] | Ratio IC50 [2] | EC50 [3] [nM] | EC50 [4] [nM] | IC50 [5] [nM] | selectivity ratio [6] | selectivity ratio [7] | EC50 [8] [nM] | selectivity ratio [9] | selectivity ratio [10] | selectivity ratio [11] | EC50 [12] [nM] | selectivity ratio [13] | selectivity ratio [14] | EC50 [15] [nM] | CC50 at 120 h [16] [nM] | IC50 [17] [nM] | selectivity ratio [18] | EC50 [19] [nM] | EC50 [20] [nM] |
| --- | --- | --- | --- | --- | --- | --- | --- | --- | --- | --- | --- | --- | --- | --- | --- | --- | --- | --- | --- | --- |
| Cc1cc(C)c(Oc2nc(NC3CCN(Cc4ccncc4)CC3)nc3ccsc23)c(C)c1 | 7.3 | 6 | 24.6 | > 5650 | 210 | 777 | 230 | 133 | 27 | 42 | 101 | 7.6 | 152 | 270 | 56.1 | 5650 | 1260 | 747 | 20.9 | 37.1 |
| Cc1cc(C)c(Oc2nc(NC3CCN(Cc4ccc(S(C)(=O)=O)cc4)CC3)nc3ccsc23)c(C)c1 | 6.2 | 3.84 | 28.9 | > 3420 | 650 | 548 | 118 | 23.9 | 12 | 81 | 143 | 5.7 | 106 | 187 | 23.9 | 3420 | 2500 | 595 | 18.2 | 32.2 |
| Cc1cc(C)c(Oc2nc(NC3CCN(Cc4ccc(F)cc4F)CC3)nc3ccsc23)c(C)c1 | 163 | 30 | 660 | > 14000 | 1600 | 86 | 21 | 6610 | < 1 | 2 | 11 | 36.8 | 18 | 80 | 1240 | 14000 | 46400 | 380 | 174 | 787 |
| Cc1cc(C)c(Oc2nc(NC3CCN(Cc4cccc(F)c4)CC3)nc3ccsc23)c(C)c1 | 149 | 51.2 | 252 | > 24600 | 790 | 165 | 98 | 3120 | 3 | 8 | 16 | 39.1 | 41 | 143 | 1530 | 24600 | 40400 | 628 | 172 | 599 |
| Cc1cc(C)c(Oc2nc(NC3CCN(Cc4cccc(C#N)c4)CC3)nc3ccsc23)c(C)c1 | 38.7 | 5.25 | 193 | > 17200 | 1060 | 445 | 89 | 392 | ≤ 3 | 44 | 36 | 21.1 | 120 | 339 | 476 | 17200 | 5570 | 819 | 50.9 | 143 |
| Cc1cc(C)c(Oc2nc(NC3CCN(Cc4ccc(F)cc4)CC3)nc3ccsc23)c(C)c1 | 91.8 | 5.34 | 182 | > 11900 | 1230 | 130 | 66 | 5310 | 2 | 2 | 10 | 25.7 | 17 | 72 | 1210 | 11900 | 6570 | 465 | 166 | 715 |
| COC(=O)c1ccc(CN2CCC(Nc3nc(Oc4c(C)cc(C)cc4C)c4sccc4n3)CC2)cc1 | 94.6 | 9.92 | 161 | > 24900 | 1240 | 263 | 154 | 1850 | 5 | 13 | 38 | 15.4 | 102 | 629 | 650 | 24900 | 12300 | 1610 | 39.5 | 243 |
